One experiment concerns the target T1, Cytochrome P450 26A1 (Homo sapiens, UniProt O43174).
T1 sequence (O43174 whole entry): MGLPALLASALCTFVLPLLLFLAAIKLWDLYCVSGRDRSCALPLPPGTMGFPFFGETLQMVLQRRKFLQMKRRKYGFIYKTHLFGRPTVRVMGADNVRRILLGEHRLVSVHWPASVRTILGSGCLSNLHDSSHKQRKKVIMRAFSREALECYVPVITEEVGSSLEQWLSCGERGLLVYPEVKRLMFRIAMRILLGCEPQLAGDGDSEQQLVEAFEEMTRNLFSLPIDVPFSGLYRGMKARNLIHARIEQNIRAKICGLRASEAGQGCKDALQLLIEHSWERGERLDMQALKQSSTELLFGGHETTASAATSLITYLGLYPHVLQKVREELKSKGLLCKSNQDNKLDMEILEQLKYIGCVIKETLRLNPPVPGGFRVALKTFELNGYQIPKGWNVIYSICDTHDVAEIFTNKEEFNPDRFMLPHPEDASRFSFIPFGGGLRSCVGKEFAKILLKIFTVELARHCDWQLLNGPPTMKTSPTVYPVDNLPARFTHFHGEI
Kind of experiment: Inhibition of CYP26A1 in human MCF7 cells assessed as all-trans retinoic acid metabolism. The experiment is classed as ADME, cell-based. An outline of the steps: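 Seeded 2.5 × 10^5 per well and allowed 24 h to adhere, then washed with PBS. Fresh medium with inhibitor in acetonitrile plus atRA (final 1 × 10^-7 M, 0.1 μCi [3H]-atRA), 9 h at 37 °C in the dark, duplicate. Stopped with 1% acetic acid. Metabolites separated by radio-HPLC on C18. IC50 is the average of two experiments.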

A further experiment concerns Liver microsomes. Kind of experiment: Inhibition of all-trans retinoic acid metabolism in rat liver microsomes. Format: functional, Microsome. An outline of the steps:
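Rat liver microsomes incubated with [11,12-3H]-atRA (diluted in unlabeled atRA), inhibitor in acetonitrile, NADPH and 50 mM phosphate buffer pH 7.4, duplicate tubes, 30 min at 37 °C with shaking. Extract evaporated and metabolites resolved by C18 radio-HPLC (acetonitrile/1% ammonium acetate/acetic acid 75:25:0.1). IC50 is the average of two experiments.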
(In general: Liver microsomes are vesicles of endoplasmic reticulum, rich in cytochrome P450 enzymes.)

Calls of active or inactive are those of the source. The calls are words filed in the database; no cut-off is given here.

For `O=C1/C(=C/c2ccc(O)cc2)CCc2cc(O)ccc21`, the IC50 on Cytochrome P450 26A1 is 9 µM; with Liver microsomes, over 20 µM.

In the case of `O=C1/C(=C/c2ccccc2-c2ccccc2)CCc2cc(O)ccc21`, the results for the half-maximal inhibitory concentration (IC50) at Cytochrome P450 26A1 and in the experiment with Liver microsomes were 20 µM and over 20 µM, respectively.

In the case of `COc1ccc2c(c1)CCC(Cc1ccc(O)cc1)C2=O` (configuration not stated), the IC50 on Cytochrome P450 26A1 was determined as 5 µM; with Liver microsomes it was 0.4 µM. As to `CN(C)c1ccc(/C=C2\CCc3cc(O)ccc3C2=O)cc1`, the 50% inhibitory concentration (IC50) is 50 µM on Cytochrome P450 26A1 and over 20 µM in the experiment with Liver microsomes.

On to `Clc1cccc(C(c2ccc3[nH]cnc3c2)n2ccnc2)c1` (configuration not stated), for which the outcome with Liver microsomes (Microsome) was Active. For the compound `O=C1/C(=C/c2ccc(-c3ccccc3)cc2)CCc2cc(O)ccc21`, the IC50 was 50 µM on Cytochrome P450 26A1 and over 20 µM in the experiment on Liver microsomes. For the compound `Nc1ccc(CC2CCc3cc(O)ccc3C2=O)cc1` (single isomer, unassigned; (-)), the values for the IC50 at Cytochrome P450 26A1 and in the experiment with Liver microsomes were 39 µM and 10.2 µM, respectively. In the case of `O=C1c2ccc(O)cc2CCC1Cc1ccc(O)cc1` (configuration not stated), the results for the IC50 on Cytochrome P450 26A1 and in the experiment on Liver microsomes were 20 µM and 1.5 µM, respectively. As to `COc1ccc2c(c1)CC/C(=C\c1cc(C(F)(F)F)ccc1C(F)(F)F)C2=O`, the IC50 on Cytochrome P450 26A1 is 50 µM; in the experiment with Liver microsomes, over 20 µM.

In the case of `O=C1c2ccc(O)cc2CCC1Cc1ccccc1-c1ccccc1` (configuration not stated), the results for the IC50 on Cytochrome P450 26A1 and in the experiment on Liver microsomes were 10 µM and 0.5 µM, respectively. For the compound `O=C1c2ccc(O)cc2CCC1Cc1ccc(-c2ccccc2)cc1` (configuration not stated), the IC50 on Cytochrome P450 26A1 came to 10 µM; in the experiment on Liver microsomes, 0.8 µM. Take `CCC(CC)[C@H](c1ccc(Nc2nc3ccccc3s2)cc1)n1cncn1`: the IC50 at Cytochrome P450 26A1 turned out to be 0.005 µM; with Liver microsomes, 9 µM. The corresponding values for `COc1ccc2c(c1)CCC(Cc1ccccc1C)C2=O` (configuration not stated) are 20 µM and 1.8 µM. Turning to `O=C1/C(=C/c2ccccc2Br)CCc2cc(O)ccc21`, the results for the IC50 on Cytochrome P450 26A1 and with Liver microsomes were 20 µM and 2.4 µM, respectively. With `CN(C)c1ccc(CC2CCc3cc(O)ccc3C2=O)cc1` (configuration not stated), the IC50 came out at 25 µM on Cytochrome P450 26A1 and 1.2 µM in the experiment on Liver microsomes.

On to `COc1ccc2c(c1)CCC(Cc1cc(C(F)(F)F)ccc1C(F)(F)F)C2=O` (configuration not stated), for which the IC50 came to 50 µM at Cytochrome P450 26A1 and 18 µM in the experiment with Liver microsomes. For `COc1ccc2c(c1)CCC(Cc1ccc(O)cc1)C2` (configuration not stated), the IC50 was determined as 25 µM at Cytochrome P450 26A1 and 2.2 µM in the experiment on Liver microsomes. As to `COc1ccc2c(c1)CC/C(=C\c1ccc(O)cc1)C2=O`, the IC50 is 7 µM at Cytochrome P450 26A1 and over 20 µM in the experiment with Liver microsomes. For the compound `COc1ccc2c(c1)CC/C(=C\c1ccccc1C)C2=O`, the results for the 50% inhibitory concentration (IC50) on Cytochrome P450 26A1 and with Liver microsomes were 20 µM and over 20 µM, respectively. For `COc1ccc2c(c1)CC/C(=C\c1ccccc1Br)C2=O`, the IC50 at Cytochrome P450 26A1 is 9 µM; in the experiment on Liver microsomes, over 20 µM.

With `Nc1ccc(CC2CCc3cc(O)ccc3C2=O)cc1` (single isomer, unassigned; (+)), the IC50 on Cytochrome P450 26A1 turned out to be 43 µM; in the experiment with Liver microsomes it was 17.6 µM. In the experiment with Liver microsomes, `CC(=O)N1CCN(c2ccc(OCC3COC(Cn4ccnc4)(c4ccc(Cl)cc4Cl)O3)cc2)CC1` (configuration not stated) [KETOCONAZOLE] came in with an IC50 of 18 µM.

A word on the IC50: it is the concentration that gives 50% inhibition.

Values taken from ChEMBL document CHEMBL1139466, “Novel tetralone-derived retinoic acid metabolism blocking agents: synthesis and in vitro evaluation with liver microsomal and MCF-7 CYP26A1 cell assays” (J Med Chem, 2005).
